bCat nuc transl: modulators of beta-catenin nuclear translocation, primary screen, imaging, HeLa cells, immunofluorescence, high-content; nuclear translocation activity, % at 5 µM; 0.3% of 190,000 active; AID 1665, 2009;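 active = nuclear translocation activity above 50% at 5 µM, with a well cell count of 50 or more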;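 also: per-cell ratio of nuclear to cytoplasmic median beta-catenin stain intensity; plate controls were DMSO negative control for no effect and GSK-3 inhibitor IX positive control for full effect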
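System: Human HeLa cells, endogenous beta-catenin | Compound dosing: 5 µM primary, 0.02–20 µM confirmation | Timing: 24 h compound exposure at 37°C, 5% CO2 | Measured by: Fluorescence imaging of beta-catenin antibody stain plus DAPI | Read-out basis: % activation of per-cell nuclear versus cytoplasmic median beta-catenin signal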
Ba/F3 V617F tox: reduced viability of JAK2V617F-dependent Ba/F3 cells, primary screen, JAK2V617F inhibitor project, cell-based, Ba/F3 EpoR-JAK2V617F, luminescence; ATP luminescence; inhibition, % at 5.6 µM; 1.1% of 220,000 active; AID 1446, 2008;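 active = inhibition above the campaign mean plus 3 SD over all tested compounds, cut at about 24% in these data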;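 also: cytokine-independent growth of Ba/F3 cells driven by EpoR plus mutant JAK2; 0% = DMSO-treated cells and 100% = JAK inhibitor I control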
BaF3 parental: parental Ba/F3 cell viability inhibition, counter-screen for JAK2V617F inhibitor project, murine pro-B, CellTiter-Glo luminescence; CellTiter-Glo ATP luminescence; inhibition, % at 5.6 µM; 1.1% of 220,000 active; AID 1486, 2009;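 active = inhibition above a per-campaign cutoff, the mean inhibition of all tested compounds plus 3 SD, cut at about 27% in these data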;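 also: 0% = DMSO wells and 100% = JAK Inhibitor I control wells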
APP transl inh: inhibitors of APP translation via 5'UTR reporter, primary screen, APP 5'UTR luciferase, SH-SY5Y cells; SH-SY5Y APP 5'UTR-luciferase reporter, luminescence; inhibition, % at 2 µM; 0.82% of 190,000 active;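 active = inhibition above a set limit, derived from the sample mean plus 3 SD, cut at about 45% in these data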
L major viab: Leishmania major promastigote growth inhibition, primary screen; Leishmania major promastigotes, resazurin fluorescence viability; inhibition, % at 10 µM; 9% of 200,000 active; in the data active = inhibition above about 50%;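 also: promastigotes grown with compound for 44 hours at 28 °C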
MT stabilizer: microtubule stabilizers in HeLa cells, primary screen, imaging, high-content imaging; HeLa tubulin immunostaining HCS, 24 h; share of cells brighter than vehicle mean+2SD; % tubulin-high responders, % at 10 µM; 0.83% of 200,000 active;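 active = plate Z-score above 3 for both tubulin-high and condensed-nucleus cell shares, with cell loss under 80%, at 10 µM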;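 also: anti alpha tubulin signal scored within the nucleus-defined area of each cell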
Active calls of the source: *; . = no result shown. Sampled rows, rich in hits. Any-hit rate of the full collection: about 9.6%.

SMILES	bCat nuc transl	Ba/F3 V617F tox	BaF3 parental	APP transl inh	L major viab	MT stabilizer
COc1ccc(CCNC(=O)c2ccc(CNS(=O)(=O)c3ccccc3)cc2)cc1OC	0	-2	0	2	70*	3
CC(=O)OCC1=C(C(=O)O)N2C(=O)C(NC(=O)c3ccc(COc4cccc(Cl)c4Cl)o3)C2SC1 (configuration not stated)	1	-4	7	1	-8	2
O=C(CSc1cc(Cl)ccc1Cl)NC1CCCc2ccccc21 (configuration not stated)	.	-1	4	-18	57*	3
Cc1ccc(-n2ncc(Br)c(Br)c2=O)cc1	0	101*	106*	94*	100*	2
CCOC(=O)C(C(=O)NCc1cccc(OC)c1)c1ncc(C(F)(F)F)cc1Cl (configuration not stated)	0	2	2	-4	2	3
Fc1cccc(Nc2nc(-c3ccncc3)nc3ccccc23)c1	0	-1	5	12	61*	2
NNC(=O)CNC(=O)CNS(=O)(=O)c1ccccc1	0	-3	4	-1	-2	1
COc1cc2cc(CN(CCc3cccc(C)c3)C(=S)NCCCN3CCOCC3)c(=O)[nH]c2cc1OC	0	2	6	17	4	2
COC(=O)c1ccccc1NC(=O)NCc1ccncc1	0	0	3	11	9	2
CCCCCOc1ccc(Br)cc1CSC(=N)N	89*	60*	47*	63*	100*	14
NC(=O)C1(C(N)=O)OC1c1ccccc1 (configuration not stated)	-1	-2	-3	.	.	.
O=C(N/N=C/c1ccccn1)c1ccc([N+](=O)[O-])cc1	0	-2	-3	-16	55*	2
CC(=O)c1ccc(N2CCN(C(=S)Nc3cccc(F)c3)CC2)cc1	0	41*	30*	-8	0	2
C/C(CC(=O)Nc1cccc2c1CCCC2)=N\NC=O	1	0	4	-8	-6	3
CCCc1cc(=O)n2[nH]c(NCc3ccc(OC)cc3)nc2n1	2	0	4	-1	-6	2
COc1ccc(NC(=S)N(CCN(C)C)Cc2cccs2)cc1	-1	-4	0	-25	7	3
CCCCCCCc1c(O)nc(SCCN2CCOCC2)[nH]c1=O	1	-4	5	-13	-9	3
COc1ccc2[nH]c(C)c(C(=O)CN3CCN(C/C=C/c4ccccc4)CC3)c2c1	-4	1	2	-5	62*	3
Cc1ccc(C)c(OCC(O)CN2CCCCC2C)c1 (configuration not stated)	3	2	3	-26	91*	2
COc1ccccc1N1CCN(C(=O)C2c3ccccc3Oc3ccccc32)CC1	95*	83*	78*	87*	27	26*
NC(=O)[C@H]1CC2(CC(c3cccc(NC(=O)[C@H]4CCC(=O)N4)c3)=NO2)CN1C(=O)c1cc([N+](=O)[O-])cc([N+](=O)[O-])c1 (some centres not stated)	-2	.	.	.	.	.
COc1ccc2cnn(CCOc3cc(C)ccc3C(C)C)c(=O)c2c1OC	6	4	9	-20	95*	2
CC(=O)C(/C=N/c1cc(-c2ccc(C)cc2)nn1-c1ccccc1)=C(\C)O	-1	-3	3	-97	64*	4
Cc1ccc(Nc2nc(N)c([N+](=O)[O-])c(NCCO)n2)cc1C	0	5	0	.	.	.
CC(=O)O[C@H]1CC(C)(C)C(=C=C/C(C)=C/C=C/C(C)=C/C=C/C=C(C)/C=C/C=C(\C)C(=O)C[C@@]23O[C@]2(C)C[C@@H](O)CC3(C)C)[C@](C)(O)C1	2	.	.	.	.	.
SMILES	bCat nuc transl	Ba/F3 V617F tox	BaF3 parental	APP transl inh	L major viab	MT stabilizer
O=C(Cc1cccs1)N1CCN(c2ccc([N+](=O)[O-])cc2)CC1	1	-7	0	21	7	3
CN1CCCC(CC2Oc3ccccc3Sc3ccccc32)C1 (configuration not stated)	.	2	7	-12	100*	4
CCc1ncc(C)nc1CC	1	.	.	.	.	.
CC(C)C(O)(CC#CCN1CCCC1)c1ccccc1 (configuration not stated)	-1	2	11	-13	54*	2
CCCCC(O)(CCCC)C(=O)NN(C(=O)c1cccnc1Cl)c1ccccc1	0	-2	-2	.	.	.
Cc1cc(C(=O)Nc2ccc3c(c2)OCCO3)c2ccccc2n1	-1	0	8	-3	-2	2
O=C(O)c1ccc(/C=N/Nc2nc3ccccc3[nH]2)cc1	-2	-3	0	.	.	.
Cc1cc(C(=O)NCCCN2CC(C)CC(C)C2)n(-c2ccccc2)n1 (configuration not stated)	.	-3	2	0	12	2
Fc1ccc(CNc2nc(-c3ccccc3)nc3ccccc23)cc1	-2	5	7	-26	69*	2
CCc1ccc(N(CC(=O)Nc2ccccc2C(=O)N2CCOCC2)S(C)(=O)=O)cc1	0	0	5	-3	51*	4
CCN(CC)CCC(=O)c1ccc(F)cc1	-3	-4	-3	30	80*	4
CCC(=O)/C=C1/Sc2ccc(OC)cc2N1CCO	2	-3	8	15	-7	3
Cc1ccccc1C(=O)N/N=C/c1ccc([N+](=O)[O-])s1	.	2	5	43	100*	4
CNC(=O)c1cc(NC(=O)CCn2nc(-c3ccc(C)cc3)c3ccccc3c2=O)ccc1OC	1	4	1	.	.	.
CN(CCCN1CCOCC1)Cc1nc(-c2ccccc2)no1	0	-2	3	-5	78*	2
O=C(N/N=C/c1ccc([N+](=O)[O-])s1)C(O)c1ccccc1 (configuration not stated)	4	-3	-6	9	100*	2
CC(C)(C)C(=O)NC(=S)Nc1ccccc1C(=O)Nc1ccccc1	-3	-2	95*	17	-3	3
CC(=O)NC(CSC(CC(=O)c1ccco1)c1ccc(C)cc1)C(=O)O (configuration not stated)	-3	-1	6	-45	18	4
CS(=O)(=O)c1ccc(Cl)c(NC(=O)CCl)c1	-2	2	0	-2	17	7
O=c1c(Cl)cc(Cl)nn1-c1ccccc1	2	0	-2	-5	71*	5
COc1cc([N+](=O)[O-])c(C(=O)N2CCOCC2)c([N+](=O)[O-])c1	-3	-2	4	-6	13	1
CCOc1ccc(NC(=S)N2CCn3c(nc4ccccc43)C2)cc1	-4	-2	7	-2	-14	5
O=C(c1ccc(S(=O)(=O)Cc2ccccc2Cl)c([N+](=O)[O-])c1)N1CCN(c2ccccn2)CC1	0	0	1	-23	89*	6

Screening results from PubChem.
